Activity calls are given as the source filed them. The rule behind the calls is not given here.

Chain of Histone-lysine N-methyltransferase 2A (Q03164 1-2718 limits assumed): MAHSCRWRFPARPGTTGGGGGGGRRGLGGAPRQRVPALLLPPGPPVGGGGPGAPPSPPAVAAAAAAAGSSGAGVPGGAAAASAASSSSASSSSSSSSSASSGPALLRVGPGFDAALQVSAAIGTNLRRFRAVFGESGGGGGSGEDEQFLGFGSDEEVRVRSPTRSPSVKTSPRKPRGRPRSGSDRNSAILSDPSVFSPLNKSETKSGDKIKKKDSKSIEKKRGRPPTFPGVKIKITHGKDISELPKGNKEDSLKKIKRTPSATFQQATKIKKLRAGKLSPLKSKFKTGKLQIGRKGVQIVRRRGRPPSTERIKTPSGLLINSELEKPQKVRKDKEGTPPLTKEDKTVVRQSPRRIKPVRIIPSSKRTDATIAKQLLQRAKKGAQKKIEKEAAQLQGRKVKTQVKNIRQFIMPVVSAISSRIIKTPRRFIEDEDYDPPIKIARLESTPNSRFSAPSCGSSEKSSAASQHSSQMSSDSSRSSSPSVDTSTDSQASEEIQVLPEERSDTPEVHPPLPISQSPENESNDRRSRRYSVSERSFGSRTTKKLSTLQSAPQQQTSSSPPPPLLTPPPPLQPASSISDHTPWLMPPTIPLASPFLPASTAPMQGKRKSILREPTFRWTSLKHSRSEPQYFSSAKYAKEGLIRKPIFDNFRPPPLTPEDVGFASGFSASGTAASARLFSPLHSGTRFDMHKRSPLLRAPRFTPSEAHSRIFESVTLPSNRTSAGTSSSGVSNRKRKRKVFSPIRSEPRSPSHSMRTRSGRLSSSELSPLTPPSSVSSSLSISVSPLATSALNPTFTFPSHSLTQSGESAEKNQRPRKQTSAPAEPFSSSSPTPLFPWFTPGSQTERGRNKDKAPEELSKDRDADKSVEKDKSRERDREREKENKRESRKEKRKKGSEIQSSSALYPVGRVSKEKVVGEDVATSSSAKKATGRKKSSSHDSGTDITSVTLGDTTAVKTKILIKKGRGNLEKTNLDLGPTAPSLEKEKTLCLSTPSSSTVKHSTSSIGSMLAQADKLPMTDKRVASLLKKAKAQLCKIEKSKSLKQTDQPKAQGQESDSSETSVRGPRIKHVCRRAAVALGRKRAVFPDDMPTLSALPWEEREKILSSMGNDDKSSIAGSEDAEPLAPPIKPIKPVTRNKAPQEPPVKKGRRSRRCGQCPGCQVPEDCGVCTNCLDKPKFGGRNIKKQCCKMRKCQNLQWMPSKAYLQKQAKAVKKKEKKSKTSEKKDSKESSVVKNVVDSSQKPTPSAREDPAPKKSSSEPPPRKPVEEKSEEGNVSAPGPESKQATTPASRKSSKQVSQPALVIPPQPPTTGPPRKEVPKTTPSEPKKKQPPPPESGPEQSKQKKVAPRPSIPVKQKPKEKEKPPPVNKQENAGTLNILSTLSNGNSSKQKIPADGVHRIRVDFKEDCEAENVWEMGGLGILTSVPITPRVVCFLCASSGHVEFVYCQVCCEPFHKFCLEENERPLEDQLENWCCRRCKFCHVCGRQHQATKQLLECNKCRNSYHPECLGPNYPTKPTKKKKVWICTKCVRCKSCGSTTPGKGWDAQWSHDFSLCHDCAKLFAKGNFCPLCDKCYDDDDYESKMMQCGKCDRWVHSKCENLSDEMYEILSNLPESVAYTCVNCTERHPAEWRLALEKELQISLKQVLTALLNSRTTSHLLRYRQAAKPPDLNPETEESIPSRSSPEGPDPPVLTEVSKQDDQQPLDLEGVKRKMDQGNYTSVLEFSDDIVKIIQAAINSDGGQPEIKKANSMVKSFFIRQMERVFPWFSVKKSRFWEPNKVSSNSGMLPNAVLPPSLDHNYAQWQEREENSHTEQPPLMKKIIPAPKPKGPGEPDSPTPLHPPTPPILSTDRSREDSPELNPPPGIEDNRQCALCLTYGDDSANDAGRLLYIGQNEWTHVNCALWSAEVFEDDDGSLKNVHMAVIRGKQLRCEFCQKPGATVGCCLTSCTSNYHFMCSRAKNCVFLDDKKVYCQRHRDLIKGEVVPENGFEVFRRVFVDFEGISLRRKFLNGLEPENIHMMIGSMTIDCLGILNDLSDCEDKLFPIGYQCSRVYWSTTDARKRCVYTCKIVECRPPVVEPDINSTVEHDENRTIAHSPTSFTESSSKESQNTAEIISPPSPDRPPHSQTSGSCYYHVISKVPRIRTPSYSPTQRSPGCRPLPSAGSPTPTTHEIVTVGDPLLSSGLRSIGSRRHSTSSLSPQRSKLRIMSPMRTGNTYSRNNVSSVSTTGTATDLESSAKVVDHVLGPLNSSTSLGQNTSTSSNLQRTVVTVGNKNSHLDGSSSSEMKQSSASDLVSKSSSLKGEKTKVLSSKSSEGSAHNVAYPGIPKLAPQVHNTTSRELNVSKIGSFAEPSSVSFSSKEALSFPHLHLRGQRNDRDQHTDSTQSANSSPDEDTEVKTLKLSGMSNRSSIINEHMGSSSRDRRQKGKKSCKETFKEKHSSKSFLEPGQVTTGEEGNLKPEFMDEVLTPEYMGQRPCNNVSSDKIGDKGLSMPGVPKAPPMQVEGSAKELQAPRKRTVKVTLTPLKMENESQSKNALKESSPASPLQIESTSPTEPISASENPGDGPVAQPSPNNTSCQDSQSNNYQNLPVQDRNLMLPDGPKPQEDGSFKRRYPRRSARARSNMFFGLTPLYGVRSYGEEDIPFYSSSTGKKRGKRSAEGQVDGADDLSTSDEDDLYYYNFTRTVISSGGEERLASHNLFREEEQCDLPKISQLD
Chain of Histone-lysine N-methyltransferase 2A (Q03164 2719-3969 limits assumed): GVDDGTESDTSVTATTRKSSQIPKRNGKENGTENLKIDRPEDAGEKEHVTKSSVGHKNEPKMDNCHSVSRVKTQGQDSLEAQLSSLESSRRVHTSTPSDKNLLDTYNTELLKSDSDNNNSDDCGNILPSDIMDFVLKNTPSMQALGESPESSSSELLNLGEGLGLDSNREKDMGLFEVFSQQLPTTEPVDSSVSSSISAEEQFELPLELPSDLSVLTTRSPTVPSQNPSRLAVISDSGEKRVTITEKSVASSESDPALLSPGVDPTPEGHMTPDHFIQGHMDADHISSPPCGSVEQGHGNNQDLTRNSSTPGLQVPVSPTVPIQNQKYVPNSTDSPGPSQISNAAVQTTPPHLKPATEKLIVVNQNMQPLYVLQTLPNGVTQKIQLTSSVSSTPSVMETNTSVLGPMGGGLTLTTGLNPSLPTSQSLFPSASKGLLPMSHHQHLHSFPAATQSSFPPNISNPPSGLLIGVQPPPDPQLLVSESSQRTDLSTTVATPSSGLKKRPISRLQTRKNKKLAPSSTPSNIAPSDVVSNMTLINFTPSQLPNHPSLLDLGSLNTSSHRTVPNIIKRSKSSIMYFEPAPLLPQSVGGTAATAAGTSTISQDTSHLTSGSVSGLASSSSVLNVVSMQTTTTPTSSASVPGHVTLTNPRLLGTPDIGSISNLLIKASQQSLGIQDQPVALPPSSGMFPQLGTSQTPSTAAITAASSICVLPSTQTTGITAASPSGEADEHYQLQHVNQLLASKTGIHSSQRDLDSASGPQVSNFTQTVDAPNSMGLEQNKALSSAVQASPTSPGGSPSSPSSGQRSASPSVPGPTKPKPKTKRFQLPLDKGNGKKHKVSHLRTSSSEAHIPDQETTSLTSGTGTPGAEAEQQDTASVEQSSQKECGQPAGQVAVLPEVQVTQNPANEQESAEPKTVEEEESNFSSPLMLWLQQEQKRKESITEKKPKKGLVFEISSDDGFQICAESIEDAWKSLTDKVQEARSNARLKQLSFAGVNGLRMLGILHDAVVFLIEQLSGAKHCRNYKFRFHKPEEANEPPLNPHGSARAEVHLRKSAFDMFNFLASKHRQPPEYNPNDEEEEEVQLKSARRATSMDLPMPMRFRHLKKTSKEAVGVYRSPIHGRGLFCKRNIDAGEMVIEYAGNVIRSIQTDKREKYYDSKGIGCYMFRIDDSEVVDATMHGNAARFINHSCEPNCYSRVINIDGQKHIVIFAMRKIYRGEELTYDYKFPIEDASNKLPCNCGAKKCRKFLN

In the first test the target is Histone-lysine N-methyltransferase 2A (Homo sapiens, UniProt Q03164). As to the kind of experiment: Inhibition of GST-tagged human MLL1 (1147 to 1203 residues) expressed in Escherichia coli BL21 cells incubated for 30 mins by fluorescence polarization assay. Put shortly:
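Competition fluorescence polarization assay. CXXC domain protein is held at 2× its own KD. All domains are expressed and purified by the same method. Standard deviations come from three separate measurements.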
On to `C=CC(=O)N1CCC(C(=O)NS(=O)(=O)c2ccc(OC)cc2)(c2ccccc2)CC1`, for which the IC50 – broadly, the concentration at which inhibition is half-maximal – worked out at 76 µM.
`C=CC(=O)N1CCC(C(=O)NS(=O)(=O)c2ccc(C)cc2)(c2ccccc2)CC1` had an IC50 of 136 µM.
The same measure, in the same setting: the result for `C=CC(=O)N1CCC(C(=O)NS(=O)(=O)c2ccc(Cl)cc2)(c2ccccc2)CC1` reads 153 µM; that for `C=CC(=O)N1CCC(C(=O)NS(=O)(=O)CC)(c2ccccc2)CC1`, 114 µM; that for `C=CC(=O)N1CCC(C(=O)O)(c2cccc(OCC)c2)CC1`, 51 µM.
As for `C=CC(=O)N1CCC(C(=O)O)(c2ccc(C)cc2)CC1`, 495 µM corresponded to half-maximal inhibition (IC50).
Still for that read-out and setting: the result for `C=CC(=O)N1CCC(C(=O)NS(=O)(=O)c2ccc(F)cc2)(c2ccccc2)CC1` reads 74 µM.
Compound `C=CC(=O)N1CCC(C(=O)O)(c2ccc(N(C)C)cc2)CC1` gave an IC50 of 827 µM.

A further test has as its system MV4-11. As to the kind of experiment: Anti-proliferative activity against human MV4-11 cells harboring MLL fusion protein assessed as inhibition of cell viability upto 120 uM for 72 hrs by MTT assay. It counts as functional, cell-based. Put shortly:
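MV4-11 MLL-fusion leukemia cells are exposed to compound across a concentration range for 72 h. Growth is read out by MTT assay, with three replicates.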
As to `C=CC(=O)N1CCC(C(=O)OCC)(c2ccccc2)CC1`, the result was Active.
